Results as given in article PMC3210412 (Biochemical pharmacology, 2011).

How the values were obtained:
ITGA6 (ERα target gene) = assay: qPCR of ERα target gene ITGA6 in Hs578T-ERα cells; assay type: cell-based; details: for ITGA6 expression in Hs578T-ERα cells at 1 μM: 1 μM ligand, 24 hr; for ITGA6 expression in Hs578T-ERα cells: ligand 24 hr, DPN 10 nM, liquiritigenin 100 nM
How it was run: (§1)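 Cells were hormone-depleted for 3 days in phenol red-free DMEM/F12 + 10% charcoal-stripped FBS, split into 5% stripped serum, and induced with 50 ng/mL Dox for 48 hr. They were then treated with Dox plus test compound or 0.1% DMSO vehicle for 24 hr. Total RNA was extracted and assayed by qRT-PCR: ITGA6 in Hs578T-ERα cells, C3 and JAG1 in Hs578T-ERβ cells. There were three biological replicates, with two-tailed t-tests against control.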

C3 (ERβ target gene) = assay: qPCR of ERβ target gene C3 in Hs578T-ERβ cells; assay type: cell-based; details: 50 ng/mL Dox 48 hr, ligand 24 hr; cosmosiin 1 μM
How it was run: as §1

ERα [1] = target: T1, ERα (Homo sapiens, UniProt P03372); details: concentrations up to 2.5 μM; U2OS, HeLa or WAR5 prostate cancer cells transfected with ERα; cited from earlier work
T1 sequence (P03372 1-595): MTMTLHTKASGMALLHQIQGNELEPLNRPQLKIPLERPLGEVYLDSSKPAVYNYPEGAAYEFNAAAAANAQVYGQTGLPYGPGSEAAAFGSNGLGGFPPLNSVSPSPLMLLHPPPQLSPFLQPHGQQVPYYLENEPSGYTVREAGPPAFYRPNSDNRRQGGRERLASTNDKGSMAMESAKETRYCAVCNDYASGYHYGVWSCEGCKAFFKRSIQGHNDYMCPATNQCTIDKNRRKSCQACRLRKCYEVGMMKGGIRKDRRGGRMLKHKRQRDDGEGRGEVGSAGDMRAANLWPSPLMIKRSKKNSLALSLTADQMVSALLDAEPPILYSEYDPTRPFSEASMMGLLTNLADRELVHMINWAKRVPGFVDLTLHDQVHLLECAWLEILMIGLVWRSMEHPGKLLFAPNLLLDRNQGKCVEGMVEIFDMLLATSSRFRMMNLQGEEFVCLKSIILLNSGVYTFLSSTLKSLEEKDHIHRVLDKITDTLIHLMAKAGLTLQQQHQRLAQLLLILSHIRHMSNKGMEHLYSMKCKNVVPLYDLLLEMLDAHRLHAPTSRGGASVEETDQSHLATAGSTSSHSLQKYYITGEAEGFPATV

JAG1 (ERβ target gene) = assay: qPCR of ERβ target gene JAG1 in Hs578T-ERβ cells; assay type: cell-based; details: for JAG1 repression in Hs578T-ERβ cells: 50 ng/mL Dox 48 hr, ligand 24 hr; for JAG1 repression compared to E2, DPN or 1 μM liquiritigenin: 100 nM liquiritigenin, 1 μM cosmosiin
How it was run: as §1

ERα [2] = target: T1, ERα; details: cited from earlier work
ERβ [3] = target: T2, ERβ (Homo sapiens, UniProt Q92731); assay: Luciferase reporter assay in Hs578T-ERβLuc cells; assay type: cell-based; details: for luciferase induction in Hs578T-ERβLuc (in words): b31: 10 nM DPN or PPT, 24 hr, cosmosiin up to 10 μM
T2 sequence (Q92731 whole entry): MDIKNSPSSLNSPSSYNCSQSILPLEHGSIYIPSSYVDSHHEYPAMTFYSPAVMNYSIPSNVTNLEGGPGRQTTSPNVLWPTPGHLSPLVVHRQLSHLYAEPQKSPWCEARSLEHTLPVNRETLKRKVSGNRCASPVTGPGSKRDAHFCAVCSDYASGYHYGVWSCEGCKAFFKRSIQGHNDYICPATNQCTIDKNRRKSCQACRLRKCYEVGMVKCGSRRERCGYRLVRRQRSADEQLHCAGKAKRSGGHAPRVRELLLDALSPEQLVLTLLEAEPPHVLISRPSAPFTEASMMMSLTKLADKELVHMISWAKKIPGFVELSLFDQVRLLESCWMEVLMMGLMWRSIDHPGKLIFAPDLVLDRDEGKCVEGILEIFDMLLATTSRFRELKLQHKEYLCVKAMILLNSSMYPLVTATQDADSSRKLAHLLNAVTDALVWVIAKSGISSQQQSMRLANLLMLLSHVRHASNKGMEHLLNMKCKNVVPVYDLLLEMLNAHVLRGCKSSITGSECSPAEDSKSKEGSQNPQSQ

ERβ [4] = target: T2, ERβ; details: cited from earlier work
ERα [5] = target: T1, ERα; details: cited from earlier work; remark: listed apart in the source
ERα [6] = target: T1, ERα; assay: Luciferase reporter assay in Hs578T-ERαLuc cells; assay type: cell-based; details: for luciferase induction in Hs578T-ERαLuc (in words): b31: 10 nM DPN or PPT, 24 hr
FLuc reporter transcript = assay: RT-PCR of firefly luciferase; assay type: cell-based; details: 1 μM cosmosiin vs 1 nM E2, 4 and 24 hr; both cell lines
ERβ [7] = target: T2, ERβ; assay: Competitive ligand binding assay
ERα [8] = target: T1, ERα; assay: Competitive ligand binding assay; details: read-out: IC50 ERα, unpublished data
ERα/β and ERβ/β dimers = assay: BRET dimerization assays; assay type: cell-based; details: unpublished data
[9] = cited from earlier work
ERβ [10] = target: T2, ERβ; assay: pGL4.3xERE reporter in HEK293 cells transfected with full length ERβ; assay type: cell-based; details: 1 nM E2, 24 hr
T47D-KBLuc cells = details: read-out: EC50, T47D-KBLuc cells; approximate; cited from earlier work

Compound | ITGA6 expression in Hs578T-ERα cells at 1 μM (ITGA6 (ERα target gene)) | ITGA6 expression in Hs578T-ERα cells (ITGA6 (ERα target gene)) | C3 expression in Hs578T-ERβ cells (C3 (ERβ target gene)) | JAG1 repression in Hs578T-ERβ cells (JAG1 (ERβ target gene)) | JAG1 repression compared to E2, DPN or 1 μM liquiritigenin (JAG1 (ERβ target gene)) | luciferase induction in Hs578T-ERβLuc (in words) (ERβ [3]) | luciferase induction in Hs578T-ERαLuc (in words) (ERα [6]) | further results
O=C1C[C@@H](c2ccc(O)cc2)Oc2cc(O)ccc21 [Liquiritigenin, liquiritigenin] | ITGA6 expression was induced | did not fully activate its expression | capable of inducing C3 expression to a comparable level as E2 | occurred to a similar degree | do not fully repress JAG1 expression |  |  | activation of ERα in transcriptional assays (ERα [1]): minimal activation of ERα
CCCc1c(-c2ccc(O)cc2)nn(-c2ccc(O)cc2)c1-c1ccc(O)cc1 [PPT, propyl pyrazole triol] |  | up-regulated | slightly induced C3 expression compared to DMSO | had no effect on JAG1 repression |  | could not induce luciferase expression to the same extent as E2 | selectively activated luciferase expression in Hs578T-ERαLuc | induction of estrogen responsive reporter, HELN-ERα cells (ERα [2]): unable to induce an estrogen responsive reporter; EC50 (ERβ [3]): 26 nM; concentrations at which reporter is activated in Hs578T-ERβLuc (ERβ [3]): greater than 100 nM; induction of estrogen responsive reporter, HEC-1 cells + ERβ (ERβ [4]): unable to induce an estrogen responsive reporter; higher binding affinity for ERα compared to ERβ (ERα [5]): 400 fold; EC50 (ERα [6]): 0.016 nM; selectivity for ERα (EC50 comparison) (ERα [6]; Hs578T-ERαLuc vs Hs578T-ERβLuc): ~1000 fold
N#CC(Cc1ccc(O)cc1)c1ccc(O)cc1 (stereo not shown) [DPN, diarylpropionitrile] |  | did not fully activate its expression | capable of inducing C3 expression to a comparable level as E2 | occurred to a similar degree |  |  |  | 
O=c1cc(-c2ccc(O)cc2)oc2cc(O[C@@H]3O[C@H](CO)[C@@H](O)[C@H](O)[C@H]3O)cc(O)c12 [Cosmosiin, apigenin 7-glucoside] | ITGA6 expression was induced |  | induced C3 expression at 1 μM, but not to the same extent as E2 | occurred to a similar degree | do not fully repress JAG1 expression | induced luciferase expression to a much greater extent than E2 | only slightly activated luciferase reporter expression | luciferase induction with ICI 182,780 co-treatment or without Dox (ERβ [3]; data not shown): did not induce luciferase expression in Dox-treated cells co-treated with ICI 182,780 or cells not treated with Dox; luciferase transcript level compared to E2 (FLuc reporter transcript): did not induce luciferase expression to a greater extent than E2; IC50 (ERβ [7]; read-out: IC50 ERβ, unpublished data): 3300 nM; higher binding affinity for ERβ (ERβ [7]; unpublished data): 3 fold; IC50 (ERα [8]): 15900 nM; ER dimer induction (BRET) (ERα/β and ERβ/β dimers): selectively induces ERα/β and ERβ/β dimers
C=Cc1cc(O)cc2nc(-c3ccc(O)c(F)c3)oc12 [ERB-041] |  |  |  |  |  |  |  | efficacy in rheumatoid arthritis trial [9]: did not improve arthritis symptoms; tolerability in rheumatoid arthritis trial [9]: well tolerated
C[C@]12CC[C@@H]3c4ccc(O)cc4CC[C@H]3[C@@H]1CC[C@@H]2O [E2, 17β-estradiol] |  | up-regulated | up-regulated in Hs578T-ERβ cells | occurred to a similar degree |  |  |  | induction of luciferase, HEK293 + ERβ (ERβ [10]): 15 fold; EC50 (T47D-KBLuc cells): ~0.003 nM
